Bioassay records: PubChem, several laboratories
TNF death inh: blocks TNF-alpha induced death of Jurkat FADD-/- cells; hit rate 0.068% among 220,000; Jurkat FADD-/- TNF necroptosis rescue, ATP luminescence, 24 h; 0 = TNF only, 100 = no-TNF cells; activation (protection from cell death), % at 10 µM;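 active = activation, meaning protection from cell death, of at least 50% relative to plate controls; inactive = activation below 50%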;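 note: necroptosis triggered by 40 ng/mL TNF-alpha added together with compound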
Wee1 stabilizer: blocks degradation of human Wee1 kinase; P30291; HeLa Luc-Wee1K328M stability, luciferase luminescence; 100% = proteasome inhibitor MG132 effect; reporter increase, % at 5 µM; hit rate 1.2% among 220,000;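 active = activation above the mean of all tested compounds plus 3 SD, set per screening run, cut at about 8.8% in these data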;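 note: cells exposed to compound for 20 h before luminescence read; 0% = DMSO alone and 100% = MG132 at 30 µM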
Target sequence (P30291 whole entry K328M): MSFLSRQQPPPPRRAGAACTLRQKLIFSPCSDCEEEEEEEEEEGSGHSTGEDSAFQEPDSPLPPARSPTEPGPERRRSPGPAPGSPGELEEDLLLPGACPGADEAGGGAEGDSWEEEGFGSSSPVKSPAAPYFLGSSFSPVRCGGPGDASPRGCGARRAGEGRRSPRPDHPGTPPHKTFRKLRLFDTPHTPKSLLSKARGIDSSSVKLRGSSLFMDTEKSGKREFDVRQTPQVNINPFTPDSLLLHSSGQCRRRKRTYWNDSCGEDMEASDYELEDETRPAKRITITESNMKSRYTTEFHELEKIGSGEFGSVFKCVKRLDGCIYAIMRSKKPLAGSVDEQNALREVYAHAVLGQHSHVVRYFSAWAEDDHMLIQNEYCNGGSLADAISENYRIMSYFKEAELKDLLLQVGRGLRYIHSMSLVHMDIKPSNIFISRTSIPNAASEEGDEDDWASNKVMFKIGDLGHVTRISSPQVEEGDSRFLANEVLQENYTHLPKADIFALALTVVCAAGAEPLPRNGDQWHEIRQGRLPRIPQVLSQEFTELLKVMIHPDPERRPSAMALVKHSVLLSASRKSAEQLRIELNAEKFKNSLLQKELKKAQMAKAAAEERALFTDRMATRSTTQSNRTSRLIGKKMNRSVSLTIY
zVAD death inh: blocks zVAD induced death of L929 cells; AID 1377; hit rate 0.38% among 220,000; viability rescue, % at 10 µM; L929 zVAD necroptosis rescue, ATP luminescence, 24 h; with zVAD 60 µM;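 active = activation, scaled between plate controls, above about 75%, limit read from the data; inactive = activation under that limit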;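 note: 0% = zVAD with DMSO and 100% = DMSO alone without zVAD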
Pf gametocyte: inhibitors of late stage P. falciparum gametocyte viability; AID 743093; P. falciparum stage V gametocytes, ATP luminescence, 24 h; inhibition, % at 10.9 µM; hit rate 0.065% among 150,000;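 active = inhibition above the mean plus 3 SD of compounds within the control limits, set per campaign, cut at about 38% in these data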;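 note: 0% = DMSO wells and 100% = medium only without gametocytes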
MDM2 E3 inh: inhibitors of human Mdm2 E3 ubiquitin ligase | Q00987 | cell-based MDM2 ubiquitination luciferase reporter, 2 h; 0 = plate control, 100 = twice control, blank-subtracted | signal enhancement, % at 5 µM | hit rate 0.11% among 210,000 | AID 1230;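 active = signal enhancement of 30% or more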;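 note: luminescence tracks abundance of the self-degrading MDM2-luciferase fusion protein; higher signal means inhibition of MDM2 E3 ligase activity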
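system = mammalian cells stably expressing self-ubiquitinating, self-degrading MDM2 E3–luciferase fusion | quantity = 2000 cells per well seeded | incubation = 4 h cell settling then 2 h compound exposure, 37 °C | signal = SteadyLite luminescence, 15 min reagent step | benchmarks = plate control and blank wells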
An asterisk follows results filed as active; nt = not tested or not shown. Sampled rows, rich in hits. Any-hit rate of the full collection: about 1.6%.

SMILES | TNF death inh | Wee1 stabilizer | zVAD death inh | Pf gametocyte | MDM2 E3 inh
CC(C)C[C@H](NC(=O)c1nc[nH]c1C(=O)N1CCNCC1)C(=O)OC(C)(C)C | nt | nt | nt | 12 | nt
COc1ccc(N2CCN(C(=O)c3ccc(NS(=O)(=O)c4cccs4)cc3)CC2)cc1 | 2 | 9.0* | 1 | -18 | -13
CC(NC(=O)c1sc2cc([N+](=O)[O-])ccc2c1Cl)C(C)(C)C (centres undefined) | -2 | 9.0* | 0 | -19 | -24
Cc1ccc(-c2cc(C(F)(F)F)n3ncc(C(=O)N4CCN(C)CC4)c3n2)cc1 | -3 | 9.2* | 0 | -18 | -10
COc1cc(C2=Nc3ccc(Br)cc3C(c3ccccc3)N2CC(=O)NN)cc(OC)c1OC (centres undefined) | 0 | -2 | 1 | -11 | -10
Cc1[nH]c2ccccc2c1/C=N/NC(=O)CNC(=O)c1ccco1 | 2 | 1 | 0 | 13 | -4
Cc1cc(C)n(C(=O)c2c([N+](=O)[O-])cnn2C)n1 | -7 | -2 | 0 | nt | 14
CCCC1/C(=N/O)CC(c2ccccc2)NC1c1ccccc1 (centres undefined) | -5 | 9.1* | 2 | nt | -9
Cc1cccn2c(CNCCSc3nccn3C)c(C(=O)N3CCCCC3)nc12 | 0 | 8.9* | 1 | -10 | -67
Cc1nc2ccc(NC(=O)CCS(=O)(=O)c3ccccc3)cc2s1 | 2 | -5 | 1 | -3 | -7
Cc1ccc(-n2nc(C(N)=O)nc2-c2ccccc2)cc1 | nt | nt | nt | 3 | nt
Cn1ncc([N+](=O)[O-])c1C(=O)n1nnc2ccccc21 | -1 | 27* | 1 | nt | -17
O=C(NN=C1C2CC3CC(C2)CC1C3)c1cccs1 | 1 | 9.5* | 1 | nt | nt
O=C(CSc1nc2ccccc2c(=O)n1Cc1ccco1)N1CCCCCC1 | -1 | -1 | 0 | -23 | -6
COc1ccc(CNS(=O)(=O)c2ccc(OC)cc2)cc1 | 1 | 1 | 0 | -21 | -15
CCOC(=O)C1=C(N)n2c(s/c(=C\c3cccnc3)c2=O)=C(C(=O)OC)C1c1cccnc1 (centres undefined) | -1 | 10* | 0 | -2 | nt
COc1ccc(CC(=O)NNS(=O)(=O)c2ccc(F)cc2)cc1OC | 1 | 8.9* | 0 | nt | -6
O=c1cc(NCCc2ccccc2)c2ccccc2o1 | -1 | 9.0* | 0 | 3 | -4
CC(C)NS(=O)(=O)c1ccc(Oc2ncc(C(F)(F)F)cc2Cl)cc1 | -3 | 0 | 0 | -24 | -12
O=C(/C=C\c1ccc(-c2ccccc2)o1)c1ccccc1 | -9 | 8.8* | 0 | 0 | -9
Cc1noc(C)c1COc1cccc(C(=O)OCC(=O)N2CC(=O)Nc3ccccc32)c1 | -9 | 18* | 0 | -6 | -21
COc1ccc(NC(=O)c2ccc3c(c2)OCO3)cc1[N+](=O)[O-] | 0 | 7 | -1 | 20 | -6
Cc1cccc(NC(=O)C2CCN(S(=O)(=O)c3cccc4nsnc34)CC2)n1 | 0 | 0 | 1 | nt | -8
O=C(NN=C1CCCC1)c1n[nH]c2c1CCC2 | 1 | 11* | 1 | -8 | nt
Cn1c(=O)[nH]c(=O)c2c1nc(N1CCCC1)n2CCSc1nc2ccccc2[nH]1 | -2 | -1 | 0 | nt | 6
SMILES | TNF death inh | Wee1 stabilizer | zVAD death inh | Pf gametocyte | MDM2 E3 inh
Cc1cc(=O)[nH]c(SCc2cccc3cccnc23)n1 | -2 | 11* | 2 | 15 | 0
Cc1ccc2cc(C)c(SCC(=O)NCc3ccco3)nc2c1 | 1 | -3 | 0 | 12 | -8
COc1cc(C2C(C#N)=C(N)OC3=C2C(=O)CC(C)(C)C3)cc([N+](=O)[O-])c1O (centres undefined) | -1 | 9.7* | -1 | 2 | -5
OC1C=CSc2nc3ccccc3n21 (centres undefined) | -15 | 0 | 6 | -2 | -3
COc1ccc(NC(=O)Cn2cccc2)cc1Cl | 2 | -3 | 0 | nt | nt
CCCCNC(=O)Cn1cnc([N+](=O)[O-])n1 | 1 | -4 | 15 | -19 | 2
Cc1ccc(/C=C2/NC(=O)N(Cc3ccc(Br)cc3)C2=O)o1 | 1 | 2 | 1 | -7 | 32*
Cc1ccc(C)c(NC(=O)c2cnn3ccccc23)c1 | -1 | 3 | 85* | nt | -8
COc1cc2c(cc1OC)CN(C(=O)c1ccc(S(=O)(=O)N3CCCCC3)cc1)CC2 | 1 | -1 | -1 | nt | 7
CCOC(=O)c1cc(C(=O)c2cc(Br)ccc2O)coc1=N | -1 | 1 | 0 | 8 | 13
O=C(N/N=C/c1coc2ccccc2c1=O)c1cn(-c2ccccc2)nc1-c1ccccc1 | -2 | 10.0* | -1 | 22 | -1
CCOC(=O)/C(N=Nc1c(C)n(C)n(-c2ccccc2)c1=O)=C(\C)O | 1 | 8.9* | 1 | 65* | 2
CCOC(=O)c1sc2nc(-c3ccccc3)ccc2c1N | 4 | 11* | 1 | -21 | -26
C/C(=N\OCC(=O)N/N=C/c1ccccc1O)c1cccs1 | -5 | -3 | 2 | nt | -17
CCCOc1ccc(S(=O)(=O)NCc2ccc(OC)cc2)cc1 | 0 | 22* | 0 | 7 | 2
COc1ccc(/C=C2\SC(=N)N(c3nccs3)C2=O)cc1OC | 3 | -3 | -1 | 23 | -6
CCOC(=O)c1sc(=S)n(-c2ccccc2)c1N(C(C)=O)C(C)=O | -1 | 4 | 1 | -6 | 31*
CCN(CC)S(=O)(=O)c1ccc2nc(NC(=O)c3ccco3)sc2c1 | 0 | 9.6* | -1 | -14 | nt
COc1cc2cc(CN(CCCN3CCOCC3)C(=O)Nc3ccccc3F)c(=O)[nH]c2cc1OC | 2 | 9.2* | 2 | 4 | -10
Cc1cc(C)n(-c2nnc(C)n2/N=C/c2ccccc2O)n1 | -1 | 9.3* | 0 | nt | -20
CC(C)CN(C(=O)COC(=O)c1c(Cl)ccc(Cl)c1Cl)C1CCS(=O)(=O)C1 (centres undefined) | 0 | 8.8* | 0 | nt | -32
Nc1ccc(C(=O)OCC(=O)Nc2ccc3c(c2)OCO3)cc1[N+](=O)[O-] | 1 | 11* | 0 | -6 | -11
COc1ccc(-c2noc(CCCC(=O)Nc3ccc(C(N)=O)cc3)n2)cc1 | -3 | 1 | 0 | 2 | -29
Cc1cccc2nc(CSc3ccccc3N)cn12 | -1 | 3 | -1 | nt | nt
CCOc1nc(C)ccc1-c1noc(-c2ccccn2)n1 | -3 | 2 | 0 | nt | -17
